Assay results: ChEMBL document CHEMBL2331219, “Synthesis and anti-Candida activity of novel 2-hydrazino-1,3-thiazole derivatives” (Bioorg Med Chem Lett, 2013)
Values after ≈ are worked out from the molar mass of the structure shown.

What was measured:
Candida albicans [1] = test: Antifungal activity against fluconazole-resistant Candida albicans clinical isolate 5.O.A assessed as growth inhibition after 24 to 48 hrs by CLSI microbroth dilution method; assay type: functional
Outline: (§1)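 Microbroth dilution per CLSI M27-A3. Isolates subcultured for purity, incubated at 35 °C; five colonies >1 mm suspended in saline, adjusted to 0.5 × 10³ to 2.5 × 10³ in RPMI 1640 buffered to pH 7.0 with 0.165 M MOPS. Compounds diluted in RPMI to final […]. Read visually after 24 h and 48 h at 35 °C; MIC judged by turbidity against drug-free growth control.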

[2] = Aqueous solubility in PBS buffer at pH 7.0; assay type: physicochemical
Nakaseomyces glabratus [3] = test: Antifungal activity against voriconazole-resistant Candida glabrata clinical isolate 724 assessed as growth inhibition after 24 to 48 hrs by CLSI microbroth dilution method; assay type: functional; outline: as §1
Candida albicans [4] = test: Antifungal activity against azole-resistant Candida albicans clinical isolate 7.O.A assessed as growth inhibition after 24 to 48 hrs by CLSI microbroth dilution method; assay type: functional; outline: as §1
Candida parapsilosis [5] = test: Antifungal activity against anidulafungin-resistant Candida parapsilosis isolate 22019 assessed as growth inhibition after 24 to 48 hrs by CLSI microbroth dilution method; assay type: functional; details: Lodderomyces parapsilosis; outline: as §1
Candida parapsilosis [6] = test: Antifungal activity against anidulafungin-resistant Candida parapsilosis ANF8 assessed as growth inhibition after 24 to 48 hrs by CLSI microbroth dilution method; assay type: functional; details: Lodderomyces parapsilosis; outline: as §1
Nakaseomyces glabratus [7] = test: Antifungal activity against voriconazole-resistant Candida glabrata clinical isolate 730 assessed as growth inhibition after 24 to 48 hrs by CLSI microbroth dilution method; assay type: functional; outline: as §1
Candida albicans [8] = test: Antifungal activity against caspofungin-resistant Candida albicans assessed as growth inhibition after 24 to 48 hrs by CLSI microbroth dilution method
Nakaseomyces glabratus [9] = test: Antifungal activity against fluconazole-resistant Candida glabrata isolate 6258 assessed as growth inhibition after 24 to 48 hrs by CLSI microbroth dilution method; assay type: functional; outline: as §1
[10] = Cytotoxicity against mouse NIH/3T3 cells assessed as cell viability at 31.3 ug/mL after 24 hrs by MTT assay relative to control; assay type: cell-based, NIH3T3; details: read-out: Activity
Outline: (§2)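 NIH/3T3 fibroblasts kept in DMEM with 10% fetal calf serum, penicillin/streptomycin, 37 °C, 5% CO2. Cells seeded at 2 × 10⁴ cells/mL, grown 24 h, then given compound (DMSO stock diluted in medium, final DMSO <0.1%) for 24 h. MTT at 0.5 mg/mL final added for 4 h, formazan dissolved in DMSO, absorbance read at 540 nm. Triplicate wells, mean ± SD, assay run twice.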

[11] = Cytotoxicity against mouse NIH/3T3 cells assessed as cell viability at 0.5 ug/mL after 24 hrs by MTT assay relative to control; assay type: cell-based, NIH3T3; details: read-out: Activity; outline: as §2
[12] = Cytotoxicity against mouse NIH/3T3 cells assessed as cell viability at 62.5 ug/mL after 24 hrs by MTT assay relative to control; assay type: cell-based, NIH3T3; details: read-out: Activity; outline: as §2
[13] = Cytotoxicity against mouse NIH/3T3 cells assessed as cell viability at 1 ug/mL after 24 hrs by MTT assay relative to control; assay type: cell-based, NIH3T3; details: read-out: Activity; outline: as §2

SMILES	MIC (Candida albicans [1]) [µg/mL]	solubility [2] [µM]	MIC (Nakaseomyces glabratus [3]) [µg/mL]	MIC (Candida albicans [4]) [µg/mL]	MIC (Candida parapsilosis [5]) [µg/mL]	MIC (Candida parapsilosis [6]) [µg/mL]	MIC (Nakaseomyces glabratus [7]) [µg/mL]	MIC (Candida albicans [8]) [µg/mL]	MIC (Nakaseomyces glabratus [9]) [µg/mL]	viability at 24 h, 31.3 ug/mL [10] [%]	viability at 24 h, 0.5 ug/mL [11] [%]	viability at 24 h, 62.5 ug/mL [12] [%]	viability at 24 h, 1 ug/mL [13] [%]
C/C(=N\Nc1nc([C@@H]2CCCN2)cs1)c1ccc2c(c1)CCC2	> 16	900 (≈ 294 µg/mL)	> 16	> 16	> 16	> 16	16 (≈ 49 µM)	> 16	> 16				
C/C(=N\Nc1nc([C@@H]2CCCN2C(=O)OCc2ccccc2)cs1)c1ccc2c(c1)CCC2	> 16		> 16	> 16	> 16	> 16	> 16	> 16	> 16				
COc1ccc(O)c(-c2csc(N/N=C/c3ccco3)n2)c1	> 16		> 16	> 16	> 16	> 16	> 16	> 16	> 16				
COc1ccc(O)c(-c2csc(N/N=C/c3cc[nH]c3)n2)c1	16 (≈ 50.9 µM)		8 (≈ 25.4 µM)	> 16	16 (≈ 50.9 µM)	> 16	16 (≈ 50.9 µM)	16 (≈ 50.9 µM)	> 16				
COc1ccc(O)c(-c2csc(N/N=C/c3c(-c4ccccc4)nc4scc(C)n34)n2)c1	> 16		> 16	> 16	> 16	4 (≈ 8.67 µM)	2 (≈ 4.33 µM)	> 16	> 16	64.1	94.6	59.5	90
C/C(=N\Nc1nc([C@H](C)N)cs1)c1ccc2c(c1)CCC2	> 16	700 (≈ 210 µg/mL)	8 (≈ 26.6 µM)	> 16	8 (≈ 26.6 µM)	0.5 (≈ 1.66 µM)	8 (≈ 26.6 µM)	16 (≈ 53.3 µM)	0.125 (≈ 0.416 µM)	36.2	93.6	32.4	92.6
COc1ccc(O)c(-c2csc(NN=C3CCCCC3)n2)c1	> 16		> 16	> 16	16 (≈ 50.4 µM)	> 16	8 (≈ 25.2 µM)	> 16	16 (≈ 50.4 µM)				
COc1ccc(O)c(-c2csc(N/N=C/c3cc4ccccc4o3)n2)c1	> 16		> 16	> 16	> 16	> 16	> 16	> 16	> 16				
COc1ccc(O)c(-c2csc(N/N=C/c3cnc[nH]3)n2)c1	> 16		> 16	> 16	> 16	> 16	> 16	> 16	> 16				
COc1ccc(O)c(-c2csc(N/N=C/c3ccc4ccccc4c3)n2)c1	> 16		> 16	2 (≈ 5.33 µM)	> 16	> 16	> 16	> 16	> 16	45.3	83.7	52.7	69.2
C[C@@H]1[C@H](O)[C@@H](C)/C=C/C=C/C=C/C=C/C=C/C=C/C=C/[C@H](O[C@@H]2O[C@H](C)[C@@H](O)[C@H](N)[C@@H]2O)C[C@@H]2O[C@](O)(C[C@@H](O)C[C@@H](O)[C@H](O)CC[C@@H](O)C[C@@H](O)CC(=O)O[C@H]1C)C[C@H](O)[C@H]2C(=O)O [AMPHOTERICIN B]	0.5 (≈ 0.541 µM)		0.5 (≈ 0.541 µM)	0.5 (≈ 0.541 µM)	1 (≈ 1.08 µM)	0.5 (≈ 0.541 µM)	1 (≈ 1.08 µM)	0.5 (≈ 0.541 µM)	1 (≈ 1.08 µM)				
COc1ccc(O)c(-c2csc(N/N=C(/C)C3CCc4ccccc43)n2)c1 (centres undefined)	> 16	< 50	> 16	> 16	> 16	> 16	16 (≈ 42.2 µM)	> 16	> 16				
C[C@@H](c1ncncc1F)[C@](O)(Cn1cncn1)c1ccc(F)cc1F [VORICONAZOLE]	0.25 (≈ 0.716 µM)		8 (≈ 22.9 µM)	> 16	0.25 (≈ 0.716 µM)	0.06 (≈ 0.172 µM)	16 (≈ 45.8 µM)	0.25 (≈ 0.716 µM)	2 (≈ 5.73 µM)				
C/C(=N\Nc1nc([C@H](Cc2c[nH]c3ccccc23)NC(=O)OCc2ccccc2)cs1)c1ccc2c(c1)CCC2	> 16		> 16	> 16	8 (≈ 14.6 µM)	> 16	8 (≈ 14.6 µM)	> 16	> 16				
C/C(=N\Nc1nc([C@H](C)NC(=O)OCc2ccccc2)cs1)c1ccc2c(c1)CCC2	> 16		> 16	> 16	> 16	> 16	> 16	> 16	> 16				
CCC(C)n1ncn(-c2ccc(N3CCN(c4ccc(OCC5COC(Cn6cncn6)(c6ccc(Cl)cc6Cl)O5)cc4)CC3)cc2)c1=O (centres undefined) [ITRACONAZOLE]	0.5 (≈ 0.709 µM)		2 (≈ 2.83 µM)	> 16	0.5 (≈ 0.709 µM)	0.03 (≈ 0.0425 µM)	1 (≈ 1.42 µM)	0.03 (≈ 0.0425 µM)	0.5 (≈ 0.709 µM)				
C/C(=N\Nc1nc([C@H](Cc2ccccc2)NC(=O)OCc2ccccc2)cs1)c1ccc2c(c1)CCC2	> 16		> 16	> 16	> 16	> 16	> 16	> 16	> 16				
COc1ccc(O)c(-c2csc(N/N=C/c3ccc4c(c3)OCO4)n2)c1	> 16		> 16	> 16	> 16	> 16	> 16	> 16	> 16				
COc1ccc(O)c(-c2csc(N/N=C/c3c[nH]c4ccccc34)n2)c1	0.25 (≈ 0.686 µM)		> 16	0.5 (≈ 1.37 µM)	> 16	0.25 (≈ 0.686 µM)	0.5 (≈ 1.37 µM)	2 (≈ 5.49 µM)	> 16	70.6	91.9	50.2	80.6
COc1ccc(O)c(-c2csc(N/N=C/c3cnc4ccccn34)n2)c1	> 16		> 16	> 16	> 16	> 16	> 16	> 16	> 16				
CC[C@H](C)C[C@H](C)CCCCCCCCC(=O)N[C@H]1C[C@@H](O)[C@@H](NCCN)NC(=O)[C@@H]2[C@@H](O)CCN2C(=O)[C@H]([C@H](O)CCN)NC(=O)[C@H]([C@H](O)[C@@H](O)c2ccc(O)cc2)NC(=O)[C@@H]2C[C@@H](O)CN2C(=O)[C@H]([C@@H](C)O)NC1=O [CASPOFUNGIN]	0.5 (≈ 0.457 µM)		0.5 (≈ 0.457 µM)	0.25 (≈ 0.229 µM)	0.5 (≈ 0.457 µM)	8 (≈ 7.32 µM)	2 (≈ 1.83 µM)	0.5 (≈ 0.457 µM)	2 (≈ 1.83 µM)				
C/C(=N\Nc1nc([C@@H](N)Cc2ccccc2)cs1)c1ccc2c(c1)CCC2	> 16	150 (≈ 56.5 µg/mL)	> 16	> 16	> 16	> 16	> 16	> 16	> 16				
OC(Cn1cncn1)(Cn1cncn1)c1ccc(F)cc1F [FLUCONAZOLE]	32 (≈ 104 µM)		64 (≈ 209 µM)	> 64	64 (≈ 209 µM)	1 (≈ 3.27 µM)	64 (≈ 209 µM)	0.125 (≈ 0.408 µM)	16 (≈ 52.2 µM)				
